The values below come from ChEMBL document CHEMBL4229449, “Synthesis and antimicrobial studies of hydrazone derivatives of 4-[3-(2,4-difluorophenyl)-4-formyl-1H-pyrazol-1-yl]benzoic acid and 4-[3-(3,4-difluorophenyl)-4-formyl-1H-pyrazol-1-yl]benzoic acid” (Bioorg Med Chem Lett, 2018).

The structures appear in SMILES notation. Converted amounts (≈) assume the structure as drawn. The source made the active and inactive calls. The rule behind the calls is not given here.

The test system of data set [1] is Staphylococcus aureus. Put plainly: Antimicrobial activity against Staphylococcus aureus by broth microdilution method. Format: functional.
Data set [2] deals with Staphylococcus aureus. Put plainly: Antimicrobial activity against methicillin-resistant Staphylococcus aureus by broth microdilution method. Format: functional. For orientation: Dilution methods test growth across graded concentrations, often in twofold steps.
The test system of data set [3] is Bacillus subtilis. Put plainly: Antimicrobial activity against Bacillus subtilis by broth microdilution method. The class given is functional.
Data set [4] deals with Acinetobacter baumannii. Put plainly: Antimicrobial activity against Acinetobacter baumannii by broth microdilution method. Format: functional.
The subject of data set [5] is Pseudomonas aeruginosa. Put plainly: Antimicrobial activity against Pseudomonas aeruginosa by broth microdilution method. Format: functional, organism-based.
Data set [6] has as its system Klebsiella aerogenes. Put plainly: Antimicrobial activity against Enterobacter aerogenes by broth microdilution method. Format: functional, organism-based.
Data set [7] relates to Staphylococcus aureus. Put plainly: Growth inhibition of methicillin-resistant Staphylococcus aureus LAC after 20 to 24 hrs by resazurin dye based method. Format: functional. A general note: Alamar Blue is a resazurin reagent that responds to reducing activity.
In data set [8] the test system is Staphylococcus aureus. Put plainly: Growth inhibition of methicillin-sensitive Staphylococcus aureus UAMS-1 after 20 to 24 hrs by resazurin dye based method. Format: functional.
Data set [9] deals with Panel NCI-60 (60 carcinoma cell lines). Put plainly: Cytotoxicity against human NCI60 cells assessed as reduction in cell viability at 10 uM after 24 hrs by resazurin dye based method.
Data set [10] deals with HEK293. Put plainly: Cytotoxicity against human HEK293 cells assessed as reduction in cell viability at 25 to 50 ug/ml after 24 hrs by resazurin dye based method. Conditions: hek293, 24 h. The procedure, abridged: (§1)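 HEK-293 human embryonic kidney cells were exposed to test compounds at 25 and 50 μg/mL and incubated for 24 h. Growth inhibition was read by resazurin assay and expressed as percent cell viability.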

In data set [11] the test system is HEK293. Put plainly: Cytotoxicity against human HEK293 cells assessed as reduction in cell viability at 50 ug/ml after 24 hrs by resazurin dye based method. Conditions: hek293, 24 h. The procedure, abridged: as §1

For `O=C(O)c1ccc(-n2cc(/C=N/Nc3ccc(Cl)cc3Cl)c(-c3ccc(F)cc3F)n2)cc1`, the MIC in data set [1] is 3.12 µg/mL (≈ 6.41 µM); in [2] it was 0.78 µg/mL (≈ 1.6 µM); in data set [3], 0.78 µg/mL (≈ 1.6 µM); in data set [4] it was 12.5 µg/mL (≈ 25.7 µM); in [7] it was 12.5 µg/mL (≈ 25.7 µM); in data set [8] it was 25 µg/mL (≈ 51.3 µM). The MIC result in data set [5] and in data set [6] was “inactive” throughout. The Activity entry in data set [9] is “Non-Toxic”; in data set [10], “Non-Toxic”; in [11], above 80%.

As for `O=C(O)c1ccc(-n2cc(/C=N/Nc3ccc(C(F)(F)F)cc3)c(-c3ccc(F)c(F)c3)n2)cc1`, the MIC is 0.78 µg/mL (≈ 1.6 µM) in [1]; 0.78 µg/mL (≈ 1.6 µM) in data set [2]; 0.78 µg/mL (≈ 1.6 µM) in data set [3]; 3.12 µg/mL (≈ 6.41 µM) in [4]; 3.12 µg/mL (≈ 6.41 µM) in data set [7]; 6.25 µg/mL (≈ 12.8 µM) in data set [8]. The MIC result in data set [5] and in data set [6] was “inactive” each time. Besides, the figures for the Activity entry in data set [9], in data set [10] and in data set [11] were “Non-Toxic”, “Non-Toxic” and above 80%, respectively.

As for `O=C(O)c1ccc(-n2cc(/C=N/Nc3ccc(Br)cc3)c(-c3ccc(F)cc3F)n2)cc1`, the MIC in [1] is 12.5 µg/mL (≈ 25.1 µM); in data set [2], 12.5 µg/mL (≈ 25.1 µM); in data set [3] it was 12.5 µg/mL (≈ 25.1 µM); in data set [4] it was 1.56 µg/mL (≈ 3.14 µM); in data set [7] it was 25 µg/mL (≈ 50.3 µM); in [8], 25 µg/mL (≈ 50.3 µM). Further, the MIC result in data set [5] and in data set [6] was “inactive” in each case. Also, the Activity entry is “Non-Toxic” in [9], “Non-Toxic” in data set [10] and above 80% in data set [11].

For the molecule `O=C(O)c1ccc(-n2cc(/C=N/Nc3ccc(Br)cc3)c(-c3ccc(F)c(F)c3)n2)cc1`, the MIC turned out to be 3.12 µg/mL (≈ 6.27 µM) in data set [1]; 1.56 µg/mL (≈ 3.14 µM) in data set [2]; 1.56 µg/mL (≈ 3.14 µM) in data set [3]; 0.78 µg/mL (≈ 1.57 µM) in [4]; 12.5 µg/mL (≈ 25.1 µM) in data set [7]; 12.5 µg/mL (≈ 25.1 µM) in [8]. Besides, the MIC result in data set [5] and in data set [6] was “inactive” throughout. Further, the Activity entry in data set [9] is on record as “Non-Toxic”; in data set [10] it was “Non-Toxic”; in data set [11], above 80%.

Consider `O=C(O)c1ccc(-n2cc(/C=N/Nc3ccc(Cl)cc3Cl)c(-c3ccc(F)c(F)c3)n2)cc1`, for which the MIC in [1] was found to be 1.56 µg/mL (≈ 3.2 µM); in data set [2], 1.56 µg/mL (≈ 3.2 µM); in [3], 0.78 µg/mL (≈ 1.6 µM); in [4] it was 3.12 µg/mL (≈ 6.41 µM); in data set [7], 6.25 µg/mL (≈ 12.8 µM); in data set [8], 6.25 µg/mL (≈ 12.8 µM). For the same molecule, the MIC result in [5] and in data set [6] was “inactive” throughout.

As a reminder, the MIC is the lowest concentration that inhibits growth of the organism.
